In ChEMBL document CHEMBL2040727, “Substituted thiazoles VI. Synthesis and antitumor activity of new 2-acetamido- and 2 or 3-propanamido-thiazole analogs” (2012):

These molecules were tested on PC-3 (assay: Growth inhibition of human PC3 cells at 10 uM after 48 hrs by coulter counter analysis). Details: PC-3, 48 h, read-out: GI.
Assay type: functional
Summary of the method: (§1)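 Single-dose NCI 60-line panel screen of test compounds. Cells grown in RPMI 1640 with 10% FBS. Compounds dissolved in DMSO, then diluted in phosphate buffer saline (final DMSO below 1%). Wells run in duplicate at 6 × 10⁴ cells/ml. Controls held PBS and DMSO at matching dilutions. Incubation 48 h at 37 °C under humidified 5% CO2. Cells diluted tenfold in saline and counted by Coulter counter. Percent growth inhibition taken from mean-graph of treated-cell growth.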

Compound	inhibition of growth at 10 µM
CCOC(=O)c1sc(NC(=O)CCN2CCN(c3ccccc3)CC2)nc1C	< 10%
O=C(CCCl)Nc1nc(-c2ccccc2)cs1	57.9%

The molecules below were run on SK-MEL-28 (assay: Growth inhibition of human SK-MEL-28 cells at 10 uM after 48 hrs by coulter counter analysis). Details: SK-MEL-28, 48 h, read-out: GI.
Assay type: functional
Summary of the method: as §1

Compound	inhibition of growth at 10 µM
CCOC(=O)c1sc(NC(=O)CCN2CCN(c3ccccc3)CC2)nc1C	< 10%
O=C(CCCl)Nc1nc(-c2ccccc2)cs1	19.4%

The molecules below were run on A498 (assay: Growth inhibition of human A498 cells at 10 uM after 48 hrs by coulter counter analysis). Details: A498, 48 h, read-out: GI.
Assay type: functional
Summary of the method: as §1

Compound	inhibition of growth at 10 µM
CCOC(=O)c1sc(NC(=O)CCN2CCN(c3ccccc3)CC2)nc1C	12.8%
O=C(CCCl)Nc1nc(-c2ccccc2)cs1	78.4%

These molecules were tested on HCT-116 (assay: Growth inhibition of human HCT116 cells at 10 uM after 48 hrs by coulter counter analysis). Details: HCT-116, 48 h, read-out: GI.
Assay type: functional
Summary of the method: as §1

Compound	inhibition of growth at 10 µM
CCOC(=O)c1sc(NC(=O)CCN2CCN(c3ccccc3)CC2)nc1C	< 10%
O=C(CCCl)Nc1nc(-c2ccccc2)cs1	78.3%

These molecules were tested on RXF 393 (assay: Growth inhibition of human RXF393 cells at 10 uM after 48 hrs by coulter counter analysis). Details: RXF 393, 48 h, read-out: GI.
Assay type: functional
Summary of the method: as §1

Compound	inhibition of growth at 10 µM
CCOC(=O)c1sc(NC(=O)CCN2CCN(c3ccccc3)CC2)nc1C	< 10%
O=C(CCCl)Nc1nc(-c2ccccc2)cs1	80.4%

These molecules were tested on NCI-H460 (assay: Growth inhibition of human NCI-H460 cells at 10 uM after 48 hrs by coulter counter analysis). Details: NCI-H460, 48 h, read-out: GI.
Assay type: functional
Summary of the method: as §1

Compound	inhibition of growth at 10 µM
CCOC(=O)c1sc(NC(=O)CCN2CCN(c3ccccc3)CC2)nc1C	< 10%
O=C(CCCl)Nc1nc(-c2ccccc2)cs1	63.6%

What follows are molecules tested on SNB-19 (assay: Growth inhibition of human SNB19 cells at 10 uM after 48 hrs by coulter counter analysis). Details: SNB-19, 48 h, read-out: GI.
Assay type: functional
Summary of the method: as §1

Compound	inhibition of growth at 10 µM
CCOC(=O)c1sc(NC(=O)CCN2CCN(c3ccccc3)CC2)nc1C	< 10%
O=C(CCCl)Nc1nc(-c2ccccc2)cs1	29.3%

What follows are molecules tested on DU-145 (assay: Growth inhibition of human DU145 cells at 10 uM after 48 hrs by coulter counter analysis). Details: DU-145, 48 h, read-out: GI.
Assay type: functional
Summary of the method: as §1

Compound	inhibition of growth at 10 µM
CCOC(=O)c1sc(NC(=O)CCN2CCN(c3ccccc3)CC2)nc1C	< 10%
O=C(CCCl)Nc1nc(-c2ccccc2)cs1	89.8%

These molecules were tested on HT-29 (assay: Growth inhibition of human HT-29 cells at 10 uM after 48 hrs by coulter counter analysis). Details: HT-29, 48 h, read-out: GI.
Assay type: functional
Summary of the method: as §1

Compound	inhibition of growth at 10 µM
CCOC(=O)c1sc(NC(=O)CCN2CCN(c3ccccc3)CC2)nc1C	< 10%
O=C(CCCl)Nc1nc(-c2ccccc2)cs1	76.1%

What follows are molecules tested on SNB-75 (assay: Growth inhibition of human SNB75 cells at 10 uM after 48 hrs by coulter counter analysis). Details: SNB-75, 48 h, read-out: GI.
Assay type: functional
Summary of the method: (§2)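 Single-dose screen in the NCI 60 cell line panel. Cells grown in RPMI 1640 with 10% FBS. Compounds dissolved in DMSO and diluted in phosphate buffered saline, final DMSO under 1%. Duplicate wells seeded from culture at 6 × 10⁴ cells/ml. Incubated 48 h at 37 °C, humidified, 5% CO2. Cells diluted tenfold in saline and Coulter-counted. Percent growth inhibition computed against PBS/DMSO controls.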

Compound	inhibition of growth at 10 µM
CCOC(=O)c1sc(NC(=O)CCN2CCN(c3ccccc3)CC2)nc1C	< 10%
O=C(CCCl)Nc1nc(-c2ccccc2)cs1	60.6%

These molecules were tested on NCI-H23 (assay: Growth inhibition of human NCI-H23 cells at 10 uM after 48 hrs by coulter counter analysis). Details: NCI-H23, 48 h, read-out: GI.
Assay type: functional
Summary of the method: as §1

Compound	inhibition of growth at 10 µM
CCOC(=O)c1sc(NC(=O)CCN2CCN(c3ccccc3)CC2)nc1C	< 10%
O=C(CCCl)Nc1nc(-c2ccccc2)cs1	34.7%

The molecules below were run on CCRF-CEM (assay: Growth inhibition of human CCRF-CEM cells at 10 uM after 48 hrs by coulter counter analysis). Details: read-out: GI.
Assay type: functional
Summary of the method: as §1

Compound	inhibition of growth at 10 µM
CCOC(=O)c1sc(NC(=O)CCN2CCN(c3ccccc3)CC2)nc1C	< 10%
O=C(CCCl)Nc1nc(-c2ccccc2)cs1	92.7%

What follows are molecules tested on 786-0 (assay: Growth inhibition of human 786-0 cells at 10 uM after 48 hrs by coulter counter analysis). Details: 786-0, 48 h, read-out: GI.
Assay type: functional
Summary of the method: as §1

Compound	inhibition of growth at 10 µM
CCOC(=O)c1sc(NC(=O)CCN2CCN(c3ccccc3)CC2)nc1C	< 10%
O=C(CCCl)Nc1nc(-c2ccccc2)cs1	36.7%

These molecules were tested on HOP-62 (assay: Growth inhibition of human HOP62 cells at 10 uM after 48 hrs by coulter counter analysis). Details: HOP-62, 48 h, read-out: GI.
Assay type: functional
Summary of the method: as §1

Compound	inhibition of growth at 10 µM
CCOC(=O)c1sc(NC(=O)CCN2CCN(c3ccccc3)CC2)nc1C	< 10%
O=C(CCCl)Nc1nc(-c2ccccc2)cs1	51.4%

What follows are molecules tested on U-251 (assay: Growth inhibition of human U251 cells at 10 uM after 48 hrs by coulter counter analysis). Details: U-251, 48 h, read-out: GI.
Assay type: functional
Summary of the method: as §2

Compound	inhibition of growth at 10 µM
CCOC(=O)c1sc(NC(=O)CCN2CCN(c3ccccc3)CC2)nc1C	< 10%
O=C(CCCl)Nc1nc(-c2ccccc2)cs1	55.8%

The molecules below were run on A549 (assay: Growth inhibition of human A549/ATCC cells at 10 uM after 48 hrs by coulter counter analysis). Details: A549, 48 h, read-out: GI.
Assay type: functional
Summary of the method: as §1

Compound	inhibition of growth at 10 µM
CCOC(=O)c1sc(NC(=O)CCN2CCN(c3ccccc3)CC2)nc1C	< 10%
O=C(CCCl)Nc1nc(-c2ccccc2)cs1	53.1%

What follows are molecules tested on EKVX (assay: Growth inhibition of human EKVX cells at 10 uM after 48 hrs by coulter counter analysis). Details: read-out: GI.
Assay type: functional
Summary of the method: as §1

Compound	inhibition of growth at 10 µM
CCOC(=O)c1sc(NC(=O)CCN2CCN(c3ccccc3)CC2)nc1C	< 10%
O=C(CCCl)Nc1nc(-c2ccccc2)cs1	24.1%

These molecules were tested on HL-60(TB) (assay: Growth inhibition of human HL-60(TB) cells at 10 uM after 48 hrs by coulter counter analysis). Details: HL-60, 48 h, read-out: GI.
Assay type: functional
Summary of the method: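 Cells grown in RPMI 1640 with 10% FBS. Compound was dissolved in DMSO and diluted in PBS (under 1% DMSO final), then added in duplicate wells to culture at 6 × 10⁴ cells/ml. PBS/DMSO vehicle controls were included. Incubated at 37 °C, humidified 5% CO₂, for 48 h. Cells were diluted 10-fold in saline and Coulter-counted. Single-dose NCI-60 screen, read as percent growth inhibition.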

Compound	inhibition of growth at 10 µM
CCOC(=O)c1sc(NC(=O)CCN2CCN(c3ccccc3)CC2)nc1C	< 10%
O=C(CCCl)Nc1nc(-c2ccccc2)cs1	17.9%

Each molecule was assayed on CAKI-1 (assay: Growth inhibition of human Caki1 cells at 10 uM after 48 hrs by coulter counter analysis). Details: CAKI-1, 48 h, read-out: GI.
Assay type: functional
Summary of the method: as §1

Compound	inhibition of growth at 10 µM
CCOC(=O)c1sc(NC(=O)CCN2CCN(c3ccccc3)CC2)nc1C	< 10%
O=C(CCCl)Nc1nc(-c2ccccc2)cs1	69.3%

The molecules below were run on K562 (assay: Growth inhibition of human K562 cells at 10 uM after 48 hrs by coulter counter analysis). Details: K562, 48 h, read-out: GI.
Assay type: functional
Summary of the method: as §1

Compound	inhibition of growth at 10 µM
CCOC(=O)c1sc(NC(=O)CCN2CCN(c3ccccc3)CC2)nc1C	< 10%
O=C(CCCl)Nc1nc(-c2ccccc2)cs1	69.3%

These molecules were tested on MOLT-4 (assay: Growth inhibition of human MOLT4 cells at 10 uM after 48 hrs by coulter counter analysis). Details: MOLT-4, 48 h, read-out: GI.
Assay type: functional
Summary of the method: as §1

Compound	inhibition of growth at 10 µM
CCOC(=O)c1sc(NC(=O)CCN2CCN(c3ccccc3)CC2)nc1C	< 10%
O=C(CCCl)Nc1nc(-c2ccccc2)cs1	40.7%
